According to ChEMBL document CHEMBL5058577, “EUbOPEN Chemogenomics Library 2 (Multiplex)” (2022):

Test system: Fibroblast
Assay: Multiplex assay against human fibroblast
Assay type: toxicity, cell-based
Summary of the method: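 Tubulin, mitochondrial-mass and membrane-permeability phenotypes are per cents of healthy-nucleus cells. Cells were gated by CellPathfinder machine learning into Hoechst high-intensity objects or normal cells, normal cells into healthy, pyknosed or fragmented nuclei, and pyknosed cells into mitotic or apoptotic. Before that, live cells stained at seeding with Hoechst33342, BioTracker Green Microtubule Cytoskeleton Dye, MitoTracker Red and Annexin V Alexa Fluor 680 were imaged on a CQ1 microscope at 37°C and 5% CO2 after compound addition.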

[1] = 12 h, 1 µM, compound concentration 1 uM, replicate 1
[2] = 12 h, 1 µM, compound concentration 1 uM, replicate 2
[3] = 12 h, 10 µM, compound concentration 10 uM, replicate 1
[4] = 12 h, 10 µM, compound concentration 10 uM, replicate 2
[5] = 24 h, 1 µM, compound concentration 1 uM, replicate 1
[6] = 24 h, 1 µM, compound concentration 1 uM, replicate 2
[7] = 24 h, 10 µM, compound concentration 10 uM, replicate 1
[8] = 24 h, 10 µM, compound concentration 10 uM, replicate 2
[9] = 48 h, 1 µM, compound concentration 1 uM, replicate 1
[10] = 48 h, 1 µM, compound concentration 1 uM, replicate 2
[11] = 48 h, 10 µM, compound concentration 10 uM, replicate 1
[12] = 48 h, 10 µM, compound concentration 10 uM, replicate 2

O=c1nc2[nH]c3ccccc3nc-2c(=O)[nH]1 [ALLOXAZINE]
Population Apoptotic (%) [1]: 56%
Population Fragmented Nuclei (%) [1]: 16%
Population Healthy Nuclei (%) [1]: 67%
Population Hoechst High Intensity Objects (%) [1]: 5%
Population Membrane Permeable-Phenotype (%) [1]: 0%
Population Mitochondria Different-Phenotype (%) [1]: 2%
Population Mitotic Cells (%) [1]: 43%
Population Normal (%) [1]: 94%
Population Pyknosed Nuclei (%) [1]: 16%
Population Tubulin-Different-Phenotype (%) [1]: 23%
Total Cell Count [1]: 193
Population Apoptotic (%) [2]: 37%
Population Fragmented Nuclei (%) [2]: 26%
Population Healthy Nuclei (%) [2]: 50%
Population Hoechst High Intensity Objects (%) [2]: 3%
Population Membrane Permeable-Phenotype (%) [2]: 6%
Population Mitochondria Different-Phenotype (%) [2]: 3%
Population Mitotic Cells (%) [2]: 62%
Population Normal (%) [2]: 96%
Population Pyknosed Nuclei (%) [2]: 23%
Population Tubulin-Different-Phenotype (%) [2]: 33%
Total Cell Count [2]: 131
Population Apoptotic (%) [3]: 33%
Population Fragmented Nuclei (%) [3]: 23%
Population Healthy Nuclei (%) [3]: 60%
Population Hoechst High Intensity Objects (%) [3]: 4%
Population Membrane Permeable-Phenotype (%) [3]: 3%
Population Mitochondria Different-Phenotype (%) [3]: 5%
Population Mitotic Cells (%) [3]: 66%
Population Normal (%) [3]: 95%
Population Pyknosed Nuclei (%) [3]: 15%
Population Tubulin-Different-Phenotype (%) [3]: 23%
Total Cell Count [3]: 158
Population Apoptotic (%) [4]: 41%
Population Fragmented Nuclei (%) [4]: 41%
Population Healthy Nuclei (%) [4]: 38%
Population Hoechst High Intensity Objects (%) [4]: 1%
Population Mitochondria Different-Phenotype (%) [4]: 15%
Population Mitotic Cells (%) [4]: 58%
Population Normal (%) [4]: 98%
Population Pyknosed Nuclei (%) [4]: 20%
Population Tubulin-Different-Phenotype (%) [4]: 57%
Total Cell Count [4]: 86
Population Apoptotic (%) [5]: 52%
Population Fragmented Nuclei (%) [5]: 17%
Population Healthy Nuclei (%) [5]: 69%
Population Hoechst High Intensity Objects (%) [5]: 3%
Population Membrane Permeable-Phenotype (%) [5]: 0%
Population Mitochondria Different-Phenotype (%) [5]: 2%
Population Mitotic Cells (%) [5]: 47%
Population Normal (%) [5]: 96%
Population Pyknosed Nuclei (%) [5]: 12%
Population Tubulin-Different-Phenotype (%) [5]: 21%
Total Cell Count [5]: 190
Population Apoptotic (%) [6]: 36%
Population Fragmented Nuclei (%) [6]: 31%
Population Healthy Nuclei (%) [6]: 41%
Population Hoechst High Intensity Objects (%) [6]: 4%
Population Membrane Permeable-Phenotype (%) [6]: 2%
Population Mitochondria Different-Phenotype (%) [6]: 0%
Population Mitotic Cells (%) [6]: 63%
Population Normal (%) [6]: 95%
Population Pyknosed Nuclei (%) [6]: 27%
Population Tubulin-Different-Phenotype (%) [6]: 31%
Total Cell Count [6]: 114
Population Apoptotic (%) [7]: 47%
Population Fragmented Nuclei (%) [7]: 19%
Population Healthy Nuclei (%) [7]: 64%
Population Hoechst High Intensity Objects (%) [7]: 3%
Population Membrane Permeable-Phenotype (%) [7]: 0%
Population Mitochondria Different-Phenotype (%) [7]: 2%
Population Mitotic Cells (%) [7]: 52%
Population Normal (%) [7]: 96%
Population Pyknosed Nuclei (%) [7]: 15%
Population Tubulin-Different-Phenotype (%) [7]: 22%
Total Cell Count [7]: 153
Population Apoptotic (%) [8]: 64%
Population Fragmented Nuclei (%) [8]: 45%
Population Healthy Nuclei (%) [8]: 32%
Population Mitochondria Different-Phenotype (%) [8]: 7%
Population Mitotic Cells (%) [8]: 35%
Population Pyknosed Nuclei (%) [8]: 21%
Population Tubulin-Different-Phenotype (%) [8]: 50%
Total Cell Count [8]: 82
Population Apoptotic (%) [9]: 71%
Population Fragmented Nuclei (%) [9]: 14%
Population Healthy Nuclei (%) [9]: 72%
Population Hoechst High Intensity Objects (%) [9]: 9%
Population Membrane Permeable-Phenotype (%) [9]: 0%
Population Mitochondria Different-Phenotype (%) [9]: 1%
Population Mitotic Cells (%) [9]: 28%
Population Normal (%) [9]: 90%
Population Pyknosed Nuclei (%) [9]: 13%
Population Tubulin-Different-Phenotype (%) [9]: 23%
Total Cell Count [9]: 178
Population Apoptotic (%) [10]: 39%
Population Fragmented Nuclei (%) [10]: 30%
Population Healthy Nuclei (%) [10]: 48%
Population Hoechst High Intensity Objects (%) [10]: 3%
Population Membrane Permeable-Phenotype (%) [10]: 9%
Population Mitotic Cells (%) [10]: 60%
Population Normal (%) [10]: 96%
Population Pyknosed Nuclei (%) [10]: 20%
Population Tubulin-Different-Phenotype (%) [10]: 56%
Total Cell Count [10]: 114
Population Apoptotic (%) [11]: 55%
Population Fragmented Nuclei (%) [11]: 26%
Population Healthy Nuclei (%) [11]: 61%
Population Hoechst High Intensity Objects (%) [11]: 6%
Population Membrane Permeable-Phenotype (%) [11]: 2%
Population Mitochondria Different-Phenotype (%) [11]: 3%
Population Mitotic Cells (%) [11]: 44%
Population Normal (%) [11]: 93%
Population Pyknosed Nuclei (%) [11]: 11%
Population Tubulin-Different-Phenotype (%) [11]: 29%
Total Cell Count [11]: 164
Population Apoptotic (%) [12]: 45%
Population Fragmented Nuclei (%) [12]: 49%
Population Healthy Nuclei (%) [12]: 36%
Population Hoechst High Intensity Objects (%) [12]: 2%
Population Membrane Permeable-Phenotype (%) [12]: 3%
Population Mitochondria Different-Phenotype (%) [12]: 17%
Population Mitotic Cells (%) [12]: 54%
Population Normal (%) [12]: 97%
Population Pyknosed Nuclei (%) [12]: 13%
Population Tubulin-Different-Phenotype (%) [12]: 51%
Total Cell Count [12]: 81
